Data: ChEMBL document CHEMBL1124353, “(R)- and (S)-5,6,7,8-tetrahydro-1-hydroxy-N,N-dipropyl-9H-benzocyclohepten- 8-ylamine. Stereoselective interactions with 5-HT1A receptors in the brain” (J Med Chem, 1989)

Legend:
[1] = molecular target: T1, 5-hydroxytryptamine receptor 1A (Rattus norvegicus, UniProt P19327); test: Affinity for 5-hydroxytryptamine 1A receptor site
T1 sequence (P19327 whole entry): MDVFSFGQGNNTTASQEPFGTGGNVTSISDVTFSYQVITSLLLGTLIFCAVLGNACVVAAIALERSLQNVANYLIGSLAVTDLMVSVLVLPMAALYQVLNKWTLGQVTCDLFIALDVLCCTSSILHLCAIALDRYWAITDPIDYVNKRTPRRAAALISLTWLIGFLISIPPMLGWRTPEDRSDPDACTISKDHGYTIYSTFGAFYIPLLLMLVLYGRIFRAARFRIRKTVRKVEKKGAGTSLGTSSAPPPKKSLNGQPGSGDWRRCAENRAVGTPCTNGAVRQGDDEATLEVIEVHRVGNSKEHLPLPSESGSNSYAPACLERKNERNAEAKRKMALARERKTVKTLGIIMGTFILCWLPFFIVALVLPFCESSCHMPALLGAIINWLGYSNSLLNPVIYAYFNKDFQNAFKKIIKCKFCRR
Summary of the method: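 Rat (male Sprague–Dawley) cortex plus hippocampus homogenised in 50 mM Tris-HCl with 4.0 mM CaCl2 and 5.7 mM ascorbate, pH 7.5, washed, pooled (≥6 rats), pargyline 10 μM pretreated. Incubated at 37 °C for 10 min with 2 nM [3H]-8-OH-DPAT and 1–300 nM competitor. Filtered, scintillation counted; 10 μM 5-HT defines nonspecific binding. Ki from nonlinear least-squares using Kd 1.4 nM.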

Rattus norvegicus [2] = test: In vivo accumulation of dopamine in striatum of rat brain at 10 umol/Kg; type: functional
Summary of the method: (§1)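 Nonreserpinised male Sprague–Dawley rats (180–220 g) given drug as hydrochloride sc in saline, 30 min before aromatic L-amino acid decarboxylase inhibitor NSD 1015; killed 30 min after NSD 1015. Striatum and limbic system (rhinal fissure landmark) dissected. 5-HTP or DOPA measured by ion-pair reversed-phase HPLC with electrochemical detection, ng/g; means ± SEM, n = 3–7 per dose group, Dunnett's test vs control.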

Rattus norvegicus [3] = test: In vivo accumulation of dopamine in striatum of rat brain at 32 umol/Kg; type: functional; summary of the method: as §1
Rattus norvegicus [4] = test: In vivo accumulation of 5-HTP in limbic of rat brain for following at 32 umol/Kg; type: functional; summary of the method: as §1
Rattus norvegicus [5] = test: In vivo accumulations of dopamine in limbic of rat brain for at 3.2 umol/Kg; type: functional; summary of the method: as §1
Rattus norvegicus [6] = test: In vivo accumulation of 5-HTP in limbic of rat brain at 3.2 umol/Kg; type: functional; summary of the method: as §1
Rattus norvegicus [7] = test: In vivo accumulations of dopamine in limbic of rat brain at 32 umol/Kg; type: functional; summary of the method: as §1
Rattus norvegicus [8] = test: In vivo accumulation of 5-HTP in limbic of rat brain for following at 10 umol/Kg; type: functional; summary of the method: as §1
Rattus norvegicus [9] = test: In vivo accumulation of dopamine in striatum of rat brain at 3.2 umol/Kg; type: functional; summary of the method: as §1
Rattus norvegicus [10] = test: In vivo accumulations of dopamine in limbic of rat brain at 10 umol/Kg; type: functional; summary of the method: as §1
Rattus norvegicus [11] = test: In vivo accumulation 5-HTP in striatum of rat brain at 10 umol/Kg; type: functional; summary of the method: as §1
Rattus norvegicus [12] = test: In vivo accumulation 5-HTP in striatum of rat brain striatum at 32 umol/Kg; type: functional; summary of the method: as §1
Rattus norvegicus [13] = test: In vivo accumulation 5-HTP in striatum of rat brain striatum at 32 umol/kg reserpine pretreatment; type: functional
Summary of the method: (§2)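 Male Sprague–Dawley rats pretreated with reserpine (8 μmol/kg, 4 h before), then given drug sc as hydrochloride in saline 30 min before NSD 1015 decarboxylase inhibition; killed 30 min later. Striatal and limbic 5-HTP or DOPA determined by ion-pair reversed-phase HPLC with electrochemical detection, ng/g; means ± SEM, n = 3–7; Dunnett's test vs reserpinised controls.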

Rattus norvegicus [14] = test: In vivo accumulation 5-HTP in striatum of rat brain at 3.2 umol/Kg; type: functional; summary of the method: as §1
Rattus norvegicus [15] = test: In vivo accumulation of 5-HTP in limbic of rat brain for following at 32 umol/kg reserpine pretreatment; type: functional; summary of the method: as §2
Rattus norvegicus [16] = test: In vivo accumulation of dopamine in striatum of rat brain at 32 umol/kg with reserpine pretreatment; type: functional; summary of the method: as §2

| Structure (SMILES) | Ki [1] [nM] | Dose (Rattus norvegicus [2]) [µM/kg] | Dose (Rattus norvegicus [3]) [µM/kg] | Dose (Rattus norvegicus [4]) [µM/kg] | Dose (Rattus norvegicus [5]) [µM/kg] | Dose (Rattus norvegicus [6]) [µM/kg] | Dose (Rattus norvegicus [7]) [µM/kg] | Dose (Rattus norvegicus [8]) [µM/kg] | Dose (Rattus norvegicus [9]) [µM/kg] | Dose (Rattus norvegicus [10]) [µM/kg] | Dose (Rattus norvegicus [11]) [µM/kg] | Dose (Rattus norvegicus [12]) [µM/kg] | Dose (Rattus norvegicus [13]) [µM/kg] | Dose (Rattus norvegicus [14]) [µM/kg] | Dose (Rattus norvegicus [15]) [µM/kg] | Dose (Rattus norvegicus [16]) [µM/kg] |
| --- | --- | --- | --- | --- | --- | --- | --- | --- | --- | --- | --- | --- | --- | --- | --- | --- |
| CCCN(CCC)[C@@H]1CCCc2cccc(O)c2C1 | 29.7 | 919 | 1035 | 76 | 408 | 132 | 437 | 122 | 1068 | 314 | 60 | 54 |  |  |  |  |
| CCCN(CCC)[C@H]1CCCc2cccc(O)c2C1 | > 300 | 830 |  |  | 331 | 194 |  | 170 | 1003 | 381 | 98 |  | 74 | 110 | 154 | 1934 |
